TCR CD3 inh = inhibitors of human TCR-CD3 interaction; TAMRA-labeled TCR probe fluorescence, biochemical; inhibition, % at 9.4 µM; 0.37% of 360,000 active; in the data active = inhibition above about 19%;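 note: recombinant mutant TCR 2C K166C tagged with TAMRA read by polarization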
ABHD4 inh = inhibitors of mouse ABHD4. purified mABHD4, FP-Rh probe fluorescence polarization. inhibition, % at 8.92 µM. 0.54% of 370,000 active. Q8VD66;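 active = inhibition exceeding the mean over every tested compound plus 3 SD, cut at about 30% in these data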
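Test system: mABHD4 protein | Buffer or medium: HEPES pH 7.0 buffer, 150 mM NaCl, 0.01% Pluronic F-127 | Probe or stimulus: FP-Rh fluorescent activity-based probe, added after compound pre-incubation | Timing: Pre-incubation 45 min, probe exposure 60 min, at 25 °C | Technique: Fluorescence polarization, excitation 525 nm, emission 598 nm, BODIPY TMR filters | Repeats: Single well per compound (singlicate)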
HTRA1 inh = inhibitors of human serine peptidase HTRA1; Q92743; recombinant HTRA1, FP-rhodamine activity-based probe, fluorescence polarization; inhibition, % at 5.96 µM; 0.5% of 340,000 active; AID 504803; in the data active = inhibition above about 36%
PRMT1 inh = inhibitors of human PRMT1. recombinant PRMT1, activity-based probe fluorescence polarization. 1.3% of 370,000 active. inhibition, % at 2.79 µM;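 active = inhibition above about 21% made by adding two undisclosed values, limit read from the data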
SIAE inh = blocks human sialic acid acetylesterase; Q9HAT2; SIAE FP-Rh probe binding, fluorescence polarization; inhibition, % at 9.66 µM; 0.69% of 370,000 active;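 active = inhibition above a cutoff: mean of compounds within the control limits plus 3 SD of those, cut at about 17% in these data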
Target sequence (Q9HAT2 whole entry, looked up): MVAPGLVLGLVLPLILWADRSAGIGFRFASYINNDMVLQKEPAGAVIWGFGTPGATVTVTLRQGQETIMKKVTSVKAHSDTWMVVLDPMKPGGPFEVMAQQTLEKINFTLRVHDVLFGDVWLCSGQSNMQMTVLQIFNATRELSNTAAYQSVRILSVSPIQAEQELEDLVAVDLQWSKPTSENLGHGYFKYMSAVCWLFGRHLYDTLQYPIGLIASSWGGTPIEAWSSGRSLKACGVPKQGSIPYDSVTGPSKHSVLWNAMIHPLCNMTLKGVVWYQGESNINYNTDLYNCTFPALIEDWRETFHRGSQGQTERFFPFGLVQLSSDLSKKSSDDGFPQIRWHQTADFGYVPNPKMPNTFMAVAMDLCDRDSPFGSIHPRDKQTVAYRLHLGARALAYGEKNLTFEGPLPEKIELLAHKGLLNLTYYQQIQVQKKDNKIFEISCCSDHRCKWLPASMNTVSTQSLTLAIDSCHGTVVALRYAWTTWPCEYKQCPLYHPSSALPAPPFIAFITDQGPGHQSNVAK
ABHD4 confirm = ABHD4 (mouse) inhibition, FP confirmation | shares compounds with ABHD4 inh | purified mABHD4, FP-Rh probe fluorescence polarization | inhibition, % at 8.92 µM | 55% of 1,800 active;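 active = mean inhibition across replicates above the hit cutoff set in the primary screen, cut at about 30% in these data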
Of the large screens only hits and unclear results are named; the others gave an inactive call (follow-up assays come after a bar, where shown). Hits are enriched below; roughly 2.5% of the tested compounds scored in any of these assays.

O=[N+]([O-])c1ccc(C=NNc2ccc(S(=O)(=O)O)cc2)cc1	ABHD4 inh 33 | ABHD4 confirm 50
C=CCc1cc(OC)ccc1OCCN1CC(C)OC(C)C1 (stereo unspecified)	none
COc1ccccc1NC1=C(Cl)C(=O)N(c2ccccc2)C1=O	none
CCCn1nc(C(=O)Nc2cc(OCC)c(N3CCOCC3)cc2OCC)c2ccccc2c1=O	none
Cn1c(=O)c2c(ncn2CCOc2cccc(Br)c2)n(C)c1=O	none
O=C(OC1CCOC1=O)c1ccc(Cl)c(S(=O)(=O)N2CCOCC2)c1 (stereo unspecified)	none
Nc1ncnc2c1ncn2[C@@H]1O[C@H](C(=O)NS(=O)(=O)c2cccc(F)c2)[C@@H](O)[C@H]1O	none (no result: HTRA1 inh)
Nc1ccc2c(c1)C(=O)c1ccc(N)cc1-2	ABHD4 inh 30.1 | ABHD4 confirm 37.2
Cc1cccc(Nc2nnc(-c3ccc(C(=O)N4C[C@H]5C[C@H](C4)c4cccc(=O)n4C5)cc3)c3ccccc23)c1	none
Cc1cccc(CCNS(=O)(=O)c2ccc3c(c2)CCN3C(=O)CCC(=O)O)c1	none (no result: TCR CD3 inh, ABHD4 inh, PRMT1 inh, SIAE inh)
COc1ccc(S(=O)(=O)N2CCCCCC2)cc1C(=O)N1CCN(c2ccccc2C)CC1	none
COc1cccc(C2CC(c3cccc(NS(C)(=O)=O)c3)=NN2C(=O)c2ccccc2)c1OC (stereo unspecified)	ABHD4 inh 34 | ABHD4 confirm 31
COc1ccc(/C(O)=C2/C(=O)C(=O)N(CCCN(C)C)C2c2cccc(Cl)c2)cc1OC (stereo unspecified)	none
COC(=O)c1ccc(C23CC4(C2)[C@H](CN(C)[C@@H]4c2ccccc2)C3c2ccc(Cl)nc2)cc1 (stereo partly specified)	none
Oc1ccc(NC(=S)Nc2ccc(O)cc2)cc1	ABHD4 inh 49 | ABHD4 confirm inactive
C=CCn1c(SCC(=O)Nc2ccccc2-c2ccccc2)nnc1-c1ccc(Cl)cc1	none (no result: TCR CD3 inh, HTRA1 inh)
O=C(COC(=O)c1ccc(S(=O)(=O)N2CCCC2)cc1)NCc1cccs1	none
Cc1ccc(/C=C2\SC(=S)N(CC3CCCO3)C2=O)o1 (stereo unspecified)	ABHD4 inh 29.6, PRMT1 inh 23.4 | ABHD4 confirm inactive
CCNC(=S)NNC(=O)c1ccccn1	ABHD4 inh 54 | ABHD4 confirm 55
C[C@H](O)[C@@H]1CN2CCc3ccc(N4CCOCC4)cc3[C@@H]2C[C@@H]1N(C)C(=O)c1ccco1	none (no result: TCR CD3 inh, HTRA1 inh)
O=C(O)c1cccc(NS(=O)(=O)c2ccc3c(c2)C(=O)c2ccccc2C3=O)c1	ABHD4 inh 45 | ABHD4 confirm 37
COc1ccc(F)cc1S(=O)(=O)Nc1cccc(C(=O)O)c1	none
COc1ccccc1CNS(=O)(=O)c1cc(CN2C(=O)c3cccnc3C2=O)ccc1OC	none
CCN(CCNCC(O)COc1ccccc1C(C)C)c1cccc(C)c1 (stereo unspecified)	ABHD4 inh 32 | ABHD4 confirm 41
Cc1cc(NCCCCCCCNc2cc(C)nc3cc([N+](=O)[O-])ccc23)c2ccc([N+](=O)[O-])cc2n1	ABHD4 inh 32 | ABHD4 confirm 40
O=C1CC(c2ccccc2)=NN1c1nc(-c2ccccc2)cs1	none
CC(C)C1Nc2ccc(C(=O)O)cc2C2C=CCC21 (stereo unspecified)	ABHD4 inh 45 | ABHD4 confirm 38
CC(C)(C)c1ccc(S(=O)(=O)/N=C2\C=C(NS(=O)(=O)c3ccccc3)C(=O)c3ccccc32)cc1	ABHD4 inh 36 | ABHD4 confirm 60
COC(=O)[C@H](Cc1c[nH]c2ccccc12)NCc1cccc(B(O)O)c1	ABHD4 inh 77.3 | ABHD4 confirm 61.9
COC(=O)[C@@H](Cc1c[nH]c2ccccc12)NCc1ccc(B(O)O)cc1	ABHD4 inh 71.8 | ABHD4 confirm 64.4
CC1=NN(c2nc(-c3ccccc3)cs2)C(=O)C1	ABHD4 inh 49.4 | ABHD4 confirm 145.9
O=C1c2ccccc2C(=O)c2cc(S(=O)(=O)Nc3ccccc3)ccc21	ABHD4 inh 40 | ABHD4 confirm 53
Cc1c(C(=O)O)cccc1-c1ccc(/C=N/Nc2ccc(Br)cc2)o1	ABHD4 inh 35 | ABHD4 confirm 42
O=C(O)c1ccc(N/N=C/c2ccc(-c3cccc(Cl)c3)o2)cc1	ABHD4 inh 50 | ABHD4 confirm 65
C/C(=N/Nc1ccccc1[N+](=O)[O-])c1ccc([N+](=O)[O-])cc1	none
Cc1ccc(SCC(=O)N/N=C/c2ccco2)cc1	none
Cc1ccc(S(=O)(=O)/N=C2\C=C(NS(=O)(=O)c3ccccc3)C(=O)c3ccccc32)c(C)c1	ABHD4 inh 50 | ABHD4 confirm 36
Cc1cc(C(=O)O)cc(S(=O)(=O)Nc2ccccc2C(=O)NC(C)c2ccccc2)c1C (stereo unspecified)	ABHD4 inh 34 | ABHD4 confirm inactive
CCCCCCSc1ccc(-c2nc3ccccn3c2NCCCC)cc1	ABHD4 inh 44 | ABHD4 confirm 50
CCCCCCn1c(=O)n2n(c1=O)[C@@H]1CN(S(=O)(=O)c3ccc(C)cc3)C[C@]1(O)[C@@H](OC(=O)NC1CCCC1)C2	none
N#CCCNS(=O)(=O)c1ccc(C(=O)OCCCOC(=O)c2ccc(S(=O)(=O)NCCC#N)cc2)cc1	none
COc1ccc(CN2CCC(N3CC(C)OC(C)C3)CC2)c(OC)c1OC (stereo unspecified)	ABHD4 inh 32.2 | ABHD4 confirm inactive
O=C(NCCN1CCNC1=O)C1CCC(=O)N(Cc2cccc(C(F)(F)F)c2)C1 (stereo unspecified)	none
CCCCNc1c(-c2ccc(-c3cccc(Cl)c3)cc2)nc2ccccn12	ABHD4 inh 40 | ABHD4 confirm 32
CC(C)(C)c1n[nH]c(=S)n(/N=C/c2cccs2)c1=O	none
COc1cccc(-c2nc(NCc3cccnc3)c3ccccc3n2)c1O	none
COC(=O)C(C(=O)OC)C1C=CCN(C(C)=O)C1 (stereo unspecified)	none
OC(CNCCC1C=Nc2ccccc21)Cn1c2ccc(Cl)cc2c2cc(Cl)ccc21 (stereo unspecified)	ABHD4 inh 34, SIAE inh 27 | ABHD4 confirm 44
C=CCS/C(N)=N\N=C\c1cc(Br)cc([N+](=O)[O-])c1O	ABHD4 inh 30.6 | ABHD4 confirm inactive
N#CCC(=O)NNc1c([N+](=O)[O-])cc(C(F)(F)F)cc1[N+](=O)[O-]	ABHD4 inh 43 (no result: HTRA1 inh) | ABHD4 confirm inactive
CCOC(=O)C1CSCCS(=O)(=O)N1Cc1cccc(Cl)c1 (stereo unspecified)	none (no result: HTRA1 inh)
COc1ccc(-c2nc(C)sc2CC(=O)O)cc1	none
Cc1ccc(N=Nc2cc(C)ccc2O)c(C)c1	none
O=C(COc1ccccc1)N=C1SC2CS(=O)(=O)CC2N1c1ccc(F)cc1 (stereo unspecified)	ABHD4 inh 34 | ABHD4 confirm inactive
O=C1CC(Nc2ccc(N3CCOCC3)cc2)C(=O)N1c1ccccc1F (stereo unspecified)	ABHD4 inh 50 | ABHD4 confirm inactive
CCOc1ccc(N2C(=O)C(Cl)=C(Nc3ccccc3O)C2=O)cc1	ABHD4 inh 34, PRMT1 inh 22 | ABHD4 confirm inactive
COc1ccc(OC)c(N2Cc3cc(C)c(C)cc3C2)c1	ABHD4 inh 30.2 | ABHD4 confirm 35.8

Compound activity (PubChem)
